Laboratory results: ChEMBL document CHEMBL1154113, “Synthesis, cannabinoid receptor affinity, molecular modeling studies and in vivo pharmacological evaluation of new substituted 1-aryl-5-(1H-pyrrol-1-yl)-1H-pyrazole-3-carboxamides. 2. Effect of the 3-carboxamide substituent on the affinity and selectivity profile” (Bioorg Med Chem, 2009)
Activity calls are given as the source filed them. The rule behind the calls is not given here.

Tests used:
Cannabinoid receptor 1 = Cannabinoid receptor 1 (Homo sapiens, UniProt P21554); assay: biochemical; type: cell-based, HEK293
Chain of Cannabinoid receptor 1 (P21554 whole entry): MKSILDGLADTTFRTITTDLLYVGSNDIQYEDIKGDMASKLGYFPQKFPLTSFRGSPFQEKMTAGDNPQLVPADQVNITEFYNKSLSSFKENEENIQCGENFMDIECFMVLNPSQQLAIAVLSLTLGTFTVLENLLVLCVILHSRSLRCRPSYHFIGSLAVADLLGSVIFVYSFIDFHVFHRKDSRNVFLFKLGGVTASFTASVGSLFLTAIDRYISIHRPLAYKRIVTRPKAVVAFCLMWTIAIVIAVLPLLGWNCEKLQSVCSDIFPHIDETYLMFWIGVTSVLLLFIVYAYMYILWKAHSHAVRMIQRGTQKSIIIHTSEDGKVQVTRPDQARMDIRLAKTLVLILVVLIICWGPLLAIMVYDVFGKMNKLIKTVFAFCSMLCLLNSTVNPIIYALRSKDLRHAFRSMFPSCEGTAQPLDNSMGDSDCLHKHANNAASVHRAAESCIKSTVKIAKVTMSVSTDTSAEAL

Cannabinoid receptor 2 = Cannabinoid receptor 2 (Homo sapiens, UniProt P34972); assay: Displacement of [3H]CP-55940 from human recombinant CB2 receptor expressed in HEK cells; type: cell-based, HEK293
Chain of Cannabinoid receptor 2 (P34972 whole entry): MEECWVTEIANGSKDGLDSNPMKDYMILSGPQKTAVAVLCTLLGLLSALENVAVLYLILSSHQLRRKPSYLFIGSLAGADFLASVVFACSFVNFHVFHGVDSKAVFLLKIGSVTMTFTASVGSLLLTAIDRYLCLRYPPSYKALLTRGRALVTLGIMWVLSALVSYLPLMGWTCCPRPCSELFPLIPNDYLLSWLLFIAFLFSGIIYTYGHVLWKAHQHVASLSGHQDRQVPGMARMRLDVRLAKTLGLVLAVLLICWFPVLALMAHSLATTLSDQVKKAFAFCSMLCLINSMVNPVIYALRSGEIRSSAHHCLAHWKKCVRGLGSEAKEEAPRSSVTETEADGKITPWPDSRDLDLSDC

Homo sapiens = species on record: Homo sapiens; assay: Selectivity index, ratio of Ki for human recombinant CB2 receptor to Ki for human recombinant CB1 receptor
Rattus norvegicus [1] = assay: Reduction in cumulative food intake in Wistar rat at 1 mg/kg, ip measured 360 mins after lights off; type: functional
In short: (§1)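 Adult male Wistar rats, about 400 g, housed singly under an inverted 12:12 h cycle, with free access to chow and water. Groups of n = 6–8 were matched on body weight and intake and given 0, 0.1, 1 or 10 mg/kg ip, suspended in saline with a few drops of Tween 80, 30 min before lights off. Food and water were weighed at 60–360 and 1440 min. Newman–Keuls test against vehicle.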

Rattus norvegicus [2] = assay: Reduction in cumulative food intake in Wistar rat at 10 mg/kg, ip measured 360 mins after lights off; type: functional; conditions: 6 h, route intraperitoneal
In short: as §1

Rattus norvegicus [3] = assay: Reduction in food intake in Wistar rat at 10 mg/kg, ip after 1440 mins; type: functional, organism-based; design: dose 10 mg/kg
In short: as §1

Rattus norvegicus [4] = assay: Reduction in cumulative water intake in Wistar rat at 0.1 to 10 mg/kg, ip measured 360 mins after lights off; type: functional, organism-based
In short: as §1

Rattus norvegicus [5] = assay: Reduction in cumulative water intake in Wistar rat at 0.1 to 10 mg/kg, ip after 1440 mins; type: functional, organism-based
In short: as §1

Rattus norvegicus [6] = assay: Reduction in cumulative food intake in Wistar rat at 10 mg/kg, ip measured 60 mins after lights off relative to control; type: functional; conditions: 1 h, route intraperitoneal
In short: as §1

Rattus norvegicus [7] = assay: Reduction in food intake in Wistar rat at 1 mg/kg, ip after 1440 mins; type: functional, organism-based; design: dose 1 mg/kg
In short: as §1

SMILES | Ki (Cannabinoid receptor 1) [nM] | Ki (Cannabinoid receptor 2) [nM] | Ratio Ki (Homo sapiens) | other results
Cc1c(C(=O)NCCc2ccc(Cl)cc2)nn(-c2ccc(F)cc2F)c1-n1cccc1 | 80 | > 3940 | > 49.2 | –
COc1cc(CNC(=O)c2nn(-c3ccc(Cl)cc3Cl)c(-n3c(C)ccc3C)c2C)c(Br)c(OC)c1OC | 144 | 553 | 3.84 | –
COc1cc(CNC(=O)c2nn(-c3ccc(F)cc3F)c(-n3cccc3)c2C)c(Br)c(OC)c1OC | 345 | 739 | 2.14 | –
Cc1c(C(=O)NC23CC4CC(CC(C4)C2)C3)nn(-c2ccc(Cl)c(Cl)c2)c1-n1cccc1 | 31 | 20 | 0.65 | –
Cc1c(C(=O)N[C@H](C)C2CCCCC2)nn(-c2ccc(Cl)c(Cl)c2)c1-n1cccc1 | 14 | 1.6 | 0.11 | –
Cc1c(C(=O)NCCc2ccc(Cl)cc2Cl)nn(-c2ccc(Cl)cc2Cl)c1-n1c(C)ccc1C | 156 | > 3940 | > 25.2 | –
Cc1c(C(=O)NCc2ccc(Cl)cc2)nn(-c2ccc(F)cc2F)c1-n1cccc1 | 340 | 3400 | 10 | –
Cc1c(C(=O)Nc2ccc(Cl)cc2)nn(-c2ccc(Cl)cc2Cl)c1-n1cccc1 | 120 | 80 | 0.67 | –
Cc1c(C(=O)NCc2ccc(Cl)cc2)nn(-c2ccc(Cl)c(Cl)c2)c1-n1c(C)ccc1C | 100 | 790 | 7.9 | –
COc1ccc(CCNC(=O)c2nn(-c3ccc(Cl)cc3Cl)c(-n3cccc3)c2C)cc1Cl | 368 | 2890 | 7.84 | –
Cc1c(C(=O)NC2CCCCCC2)nn(-c2ccc(F)cc2F)c1-n1c(C)ccc1C | 56 | 110 | 1.96 | –
Cc1c(C(=O)NCc2ccc(Cl)cc2)nn(-c2ccc(Cl)cc2Cl)c1-n1cccc1 | 140 | 940 | 6.71 | –
Cc1c(C(=O)NCc2ccc(Cl)cc2)nn(-c2ccc(Cl)c(Cl)c2)c1-n1cccc1 | 70 | 100 | 1.43 | –
Cc1c(C(=O)NC2CCCCCC2)nn(-c2ccc(Cl)cc2Cl)c1-n1c(C)ccc1C | 56 | 80 | 1.43 | –
Cc1c(C(=O)NCCc2ccc(Cl)cc2)nn(-c2ccc(F)cc2F)c1-n1c(C)ccc1C | 50 | > 3940 | > 78.8 | Activity (Rattus norvegicus [1]): Active; inhibition in vivo at 10 mg/kg (Rattus norvegicus [2]): 25%; Activity (Rattus norvegicus [3]): Active; Activity (Rattus norvegicus [4]): inactive; Activity (Rattus norvegicus [5]): inactive; inhibition in vivo at 10 mg/kg (Rattus norvegicus [6]): 40%
COc1ccc(CCNC(=O)c2nn(-c3ccc(Cl)cc3Cl)c(-n3c(C)ccc3C)c2C)cc1Cl | 112 | 3480 | 31.1 | –
Cc1c(C(=O)NCc2ccc(Cl)cc2)nn(-c2ccc(Cl)cc2Cl)c1-n1c(C)ccc1C | 90 | > 3940 | > 43.8 | –
Cc1c(C(=O)NCCc2ccc(Cl)cc2Cl)nn(-c2ccc(F)cc2F)c1-n1c(C)ccc1C | 41 | 721 | 17.6 | –
Cc1c(C(=O)NCc2ccc(Cl)c(Cl)c2)nn(-c2ccc(Cl)cc2Cl)c1-n1c(C)ccc1C | – | – | 141 | inhibition in vivo at 1 mg/kg (Rattus norvegicus [1]; 6 h, route intraperitoneal): 15%; inhibition in vivo at 10 mg/kg (Rattus norvegicus [2]): 25%; Activity (Rattus norvegicus [7]): Active; Activity (Rattus norvegicus [3]): Active; Activity (Rattus norvegicus [4]): inactive; Activity (Rattus norvegicus [5]): inactive
Cc1c(C(=O)NC2CCCCCC2)nn(-c2ccc(F)cc2F)c1-n1cccc1 | 560 | 200 | 0.36 | –
Cc1c(C(=O)Nc2ccc(Cl)cc2)nn(-c2ccc(F)cc2F)c1-n1cccc1 | 2100 | > 3940 | 3.76 | –
Cc1c(C(=O)NCCc2ccc(Cl)cc2Cl)nn(-c2ccc(Cl)cc2Cl)c1-n1cccc1 | 218 | > 3940 | > 18.1 | –
COc1ccc(CCNC(=O)c2nn(-c3ccc(F)cc3F)c(-n3cccc3)c2C)cc1Cl | 948 | 1940 | 2.05 | –
Cc1c(C(=O)NCCc2ccc(Cl)c(Cl)c2)nn(-c2ccc(Cl)cc2Cl)c1-n1c(C)ccc1C | 117 | > 3940 | > 33.4 | –
Cc1c(C(=O)NC2CCCC2)nn(-c2ccc(Cl)cc2Cl)c1-n1cccc1 | 84 | 170 | 2.02 | –
Cc1c(C(=O)NC2CCCC2)nn(-c2ccc(Cl)c(Cl)c2)c1-n1c(C)ccc1C | 36 | 12 | 0.33 | –
COc1cc(CNC(=O)c2nn(-c3ccc(F)cc3F)c(-n3c(C)ccc3C)c2C)c(Br)c(OC)c1OC | 165 | 373 | 2.26 | –

SMILES | Ki (Cannabinoid receptor 1) [nM] | Ki (Cannabinoid receptor 2) [nM] | Ratio Ki (Homo sapiens) | other results
Cc1c(C(=O)NCCc2ccc(Cl)cc2)nn(-c2ccc(Cl)c(Cl)c2)c1-n1cccc1 | 240 | 1200 | 5 | –
Cc1c(C(=O)NCCc2ccc(Cl)c(Cl)c2)nn(-c2ccc(Cl)cc2Cl)c1-n1cccc1 | 157 | > 3940 | > 25.1 | –
Cc1c(C(=O)NCCc2ccc(Cl)cc2Cl)nn(-c2ccc(F)cc2F)c1-n1cccc1 | 380 | 667 | 1.75 | –
Cc1c(C(=O)NC2CCCCCC2)nn(-c2ccc(Cl)cc2Cl)c1-n1cccc1 | 20 | 20 | 1 | –
Cc1c(C(=O)Nc2ccc(Cl)cc2)nn(-c2ccc(Cl)cc2Cl)c1-n1c(C)ccc1C | 96 | > 3940 | > 41 | –
Cc1c(C(=O)NCCc2ccc(Cl)cc2)nn(-c2ccc(Cl)c(Cl)c2)c1-n1c(C)ccc1C | 390 | > 3940 | > 10.1 | –
Cc1c(C(=O)NCCc2ccc(Cl)c(Cl)c2)nn(-c2ccc(F)cc2F)c1-n1c(C)ccc1C | 54 | > 3940 | > 73 | –
Cc1c(C(=O)NC2CCCC2)nn(-c2ccc(Cl)cc2Cl)c1-n1c(C)ccc1C | 150 | 310 | 2.07 | –
Cc1c(C(=O)N[C@@H](C)C2CCCCC2)nn(-c2ccc(Cl)c(Cl)c2)c1-n1cccc1 | 3.4 | 2.4 | 0.71 | –
Cc1c(C(=O)NCCc2ccc(Cl)cc2)nn(-c2ccc(Cl)cc2Cl)c1-n1cccc1 | 70 | > 3940 | > 56.2 | –
Cc1c(C(=O)NC2CCCCC2)nn(-c2ccc(Cl)c(Cl)c2)c1-n1cccc1 | – | – | 0.3 | –
COc1cc(CNC(=O)c2nn(-c3ccc(Cl)cc3Cl)c(-n3cccc3)c2C)c(Br)c(OC)c1OC | 227 | 609 | 2.68 | –
Cc1c(C(=O)NC23CC4CC(CC(C4)C2)C3)nn(-c2ccc(Cl)c(Cl)c2)c1-n1c(C)ccc1C | 5.6 | 12 | 2.14 | –
COc1ccc(CCNC(=O)c2nn(-c3ccc(F)cc3F)c(-n3c(C)ccc3C)c2C)cc1Cl | 99 | > 3940 | > 39.8 | –
Cc1c(C(=O)NC2CCCCCC2)nn(-c2ccc(Cl)c(Cl)c2)c1-n1cccc1 | 5.6 | 1.3 | 0.23 | –
Cc1c(C(=O)NCCc2ccc(Cl)c(Cl)c2)nn(-c2ccc(F)cc2F)c1-n1cccc1 | 310 | 1290 | 4.16 | –
Cc1c(C(=O)NC2CCCC2)nn(-c2ccc(F)cc2F)c1-n1c(C)ccc1C | 840 | 900 | 1.07 | –
Cc1c(C(=O)NCc2ccc(Cl)cc2)nn(-c2ccc(F)cc2F)c1-n1c(C)ccc1C | 56 | > 3940 | > 70.4 | –
Cc1c(C(=O)NC2CCCC2)nn(-c2ccc(Cl)c(Cl)c2)c1-n1cccc1 | 50 | 12 | 0.24 | –
Cc1c(C(=O)Nc2ccc(Cl)cc2)nn(-c2ccc(Cl)c(Cl)c2)c1-n1c(C)ccc1C | > 2820 | > 3940 | – | –
Cc1c(C(=O)NC(C)c2ccccc2)nn(-c2ccc(Cl)c(Cl)c2)c1-n1c(C)ccc1C (stereo not drawn) | 80 | 5.7 | 0.071 | –
Cc1c(C(=O)NC2CCCC2)nn(-c2ccc(F)cc2F)c1-n1cccc1 | 2400 | 1100 | 0.46 | –
Cc1c(C(=O)NC2CCCCCC2)nn(-c2ccc(Cl)c(Cl)c2)c1-n1c(C)ccc1C | 12 | 4.2 | 0.35 | –
Cc1c(C(=O)Nc2ccc(Cl)cc2)nn(-c2ccc(F)cc2F)c1-n1c(C)ccc1C | 560 | > 3940 | > 7.04 | –
Cc1c(C(=O)Nc2ccc(Cl)cc2)nn(-c2ccc(Cl)c(Cl)c2)c1-n1cccc1 | 1300 | 790 | 0.61 | –
Cc1c(C(=O)NCCc2ccc(Cl)cc2)nn(-c2ccc(Cl)cc2Cl)c1-n1c(C)ccc1C | 30 | > 3940 | > 131 | –
Cc1c(C(=O)NC(c2ccccc2)c2ccc(Cl)cc2)nn(-c2ccc(Cl)c(Cl)c2)c1-n1c(C)ccc1C (stereo not drawn) | > 2820 | > 3940 | – | –
